Target: Aβ40 (Homo sapiens, UniProt P05067)
Assay: Aβ40 aggregation inhibition and fibril destabilization
Format: biochemical
Details: synthetic peptides
How it was run: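 Aβ40 was pre-treated in HFIP (1.0 mg/mL), lyophilized, stored at −20 °C, redissolved in DMSO to 5 mM and sonicated 10 min. It was diluted into PBS pH 7.5 with 0.2% SDS (100 μM final) and incubated at 37 °C for 7 days, with test compound added before incubation or to preformed aggregates. Samples were imaged by acoustic AC-mode AFM. ThT was read immediately (Aβ40 5 μM, ThT 20 μM; ex 450 nm, em 480–600 nm) with the no-Aβ40 background subtracted; mean ± SD, three independent experiments.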

Aβ40, sequence (P05067 672-711 limits assumed): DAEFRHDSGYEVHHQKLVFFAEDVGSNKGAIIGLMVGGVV

ThT fluorescence of treated Aβ40 compared to control (Aβ40/peptide = 10:1, 7 days, ThT 20 μM, Aβ40 5 μM): even higher ThT fluorescence | effect on Aβ40 aggregation (AFM) (Aβ40/peptide = 10:1, PBS pH 7.5 with 0.2% SDS, 37 °C, 7 days): aggravated the aggregation tendency
Substance: KAISFSK [Peptide P1]
